Data reported in publication PMC10694825 (The journal of physical chemistry. B, 2023).
Where a chain is given by its changes, count along the chain named. Where two headings read alike, the source gives them in different places.

What was measured:
[1] = target: T1, PTP1B (Homo sapiens, UniProt P18031); conditions: cited from earlier work; for selectivity: inhibits PTP1B more potently than TCPTP (fold): PTP1B over TCPTP
T1 sequence (P18031 1-321): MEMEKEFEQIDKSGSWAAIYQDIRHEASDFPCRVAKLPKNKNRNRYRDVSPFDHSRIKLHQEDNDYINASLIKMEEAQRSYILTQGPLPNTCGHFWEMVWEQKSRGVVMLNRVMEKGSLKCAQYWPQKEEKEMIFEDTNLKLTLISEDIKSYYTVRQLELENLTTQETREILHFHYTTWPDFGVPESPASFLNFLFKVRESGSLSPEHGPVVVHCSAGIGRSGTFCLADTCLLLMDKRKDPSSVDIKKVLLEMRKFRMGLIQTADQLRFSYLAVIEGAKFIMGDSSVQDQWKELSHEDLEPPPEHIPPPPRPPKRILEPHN

[2] = target: T2, TCPTP L158F (Homo sapiens, UniProt P17706, L158F); assay: pNPP enzyme kinetics, L158F variant; type: biochemical; conditions: TCPTP L158F vs wild type
T2 sequence (P17706 1-317 L158F): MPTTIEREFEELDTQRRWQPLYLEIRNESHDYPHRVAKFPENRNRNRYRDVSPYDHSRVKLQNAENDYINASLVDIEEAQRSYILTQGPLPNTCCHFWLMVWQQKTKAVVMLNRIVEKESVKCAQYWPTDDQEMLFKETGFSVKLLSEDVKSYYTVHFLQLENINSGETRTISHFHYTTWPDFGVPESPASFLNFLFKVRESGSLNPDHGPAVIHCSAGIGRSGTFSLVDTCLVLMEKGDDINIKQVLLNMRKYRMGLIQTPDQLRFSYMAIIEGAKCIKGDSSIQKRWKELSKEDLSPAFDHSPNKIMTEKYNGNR

[3] = target: T3, TCPTP (Homo sapiens, UniProt P17706); assay: pNPP enzyme kinetics, inhibition by amorphadiene; type: biochemical; conditions: read-out: IC50 for TCPTP; wild type, pNPP substrate, this study
T3 sequence (P17706 1-317): T2 sequence (P17706 1-317 L158F) with F158L
How it was run: (§1)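 Truncated enzymes (PTP1B 1–351, TCPTP 1–317) expressed in E. coli BL21(DE3), purified by Ni-affinity and anion-exchange. Reactions held 50 nM enzyme, 50 μg/mL BSA and terpenoid at 0.5–500 μM in 50 mM HEPES pH 7.3 with 10% DMSO for 1 h at 22 °C. 20 mM pNPP started the reaction; A405 read every 30 s over 8 min. Initial rates came from a standard curve, and IC50 from a Hill-equation fit. Selectivity was taken as the TCPTP/PTP1B IC50 ratio.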

[4] = target: T4, PTP1B Q290R (Homo sapiens, UniProt P18031, Q290R); assay: pNPP enzyme kinetics, Q290R variant; type: biochemical; conditions: PTP1B Q290R vs wild type
T4 sequence (P18031 1-321 Q290R): T1 sequence (P18031 1-321) with Q290R
How it was run: (§2)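 Catalytic-domain constructs (PTP1B 1–351, TCPTP 1–317), with mutations made by Gibson assembly, expressed in E. coli BL21(DE3) and purified by Ni-affinity then anion exchange. Enzyme at 50 nM with 50 μg/mL BSA and test compound (0.5–500 μM) in 50 mM HEPES pH 7.3 with 10% DMSO, preincubated 1 h at 22 °C. Started with 20 mM pNPP; A405 read every 30 s for 8 min. IC50 from a Hill fit of initial rates.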

[5] = target: T3, TCPTP; conditions: read-out: IC50 for TCPTP; previously reported; cited from earlier work
[6] = target: T5, TCPTP R288Q (Homo sapiens, UniProt P17706, R288Q); assay: pNPP enzyme kinetics, R288Q variant; type: biochemical; conditions: TCPTP R288Q vs wild type
T5 sequence (P17706 1-317 R288Q): T2 sequence (P17706 1-317 L158F) with F158L, R288Q
How it was run: as §2

[7] = target: T6, TCPTP K280M (Homo sapiens, UniProt P17706, K280M); assay: pNPP enzyme kinetics, K280M variant; type: biochemical; conditions: TCPTP K280M vs wild type
T6 sequence (P17706 1-317 K280M): T2 sequence (P17706 1-317 L158F) with F158L, K280M
How it was run: as §2

[8] = target: T1, PTP1B; assay: pNPP enzyme kinetics, inhibition by amorphadiene; type: biochemical; conditions: this study
How it was run: as §1

[9] = target: T1, PTP1B; conditions: MD simulation, cited from earlier work
[10] = target: T7, PTP1B L158F (Homo sapiens, UniProt P18031, L158F); assay: pNPP enzyme kinetics, L158F variant; type: biochemical; conditions: PTP1B L158F vs wild type
T7 sequence (P18031 1-321 L158F): T1 sequence (P18031 1-321) with L158F

[11] = target: T8, PTP1B M282K (Homo sapiens, UniProt P18031, M282K); assay: pNPP enzyme kinetics, M282K variant; type: biochemical; conditions: PTP1B M282K vs wild type
T8 sequence (P18031 1-321 M282K): T1 sequence (P18031 1-321) with M282K
How it was run: as §2

Row | SMILES | selectivity: inhibits PTP1B more potently than TCPTP (fold) [1] | IC50 of L158F mutant compared with wild type [2] | IC50 [3] [µM] | effect of mutation on potency (IC50) [4] | IC50 [5] [µM] | effect of mutation on IC50 [6] | effect of mutation on IC50 [7] | IC50 ratio (TCPTP/PTP1B), metric for selectivity ([1]; previously reported) | IC50 ([1]; read-out: IC50 for PTP1B, previously reported) [µM] | IC50 ([8]; read-out: IC50 for PTP1B, wild type, pNPP substrate) [µM] | IC50 ratio (TCPTP/PTP1B), metric for selectivity [8] | occupancy of the β site (loc4), observed trajectories ([9]; PTP1B with disordered α7 helix) [%] | occupancy of the β site (loc4), observed trajectories ([9]; PTP1B with truncated α7 helix) [%] | IC50 of L158F mutant compared with wild type [10] | effect of mutation on potency (IC50) [11]
1 | CC(C)=CCC=C(C)C1CC=C(C)CC1 (stereo not drawn) [AB, α-bisabolene] | 5–8 × | – | – | – | – | – | – | – | – | – | – | – | – | – | –
2 | C=C(C)[C@@H]1CC[C@@H](C)[C@@H]2CCC(C)=C[C@@H]21 [AD, amorphadiene] | 5–8 × | indistinguishable between wild-type and mutant enzymes | 27 ± 11.2 | reduced potency | 349 ± 77 | no effect on the IC50 | no effect on the IC50 | 6.6 ± 1.8 | 53 ± 8 | 7.7 ± 2.4 | 3.5 ± 1.8 | 0 | 88 | indistinguishable between wild-type and mutant enzymes | reduced potency
